The target in one test is Cannabinoid receptor 1 (Homo sapiens, UniProt P21554). The experiment in a line: Displacement of [3H]CP-55940 from human CB1 receptor expressed in HEK293 cells. The class given is cell-based. In general terms: Loss of bound radioactivity is the signal in a displacement assay; it reports binding, not function.
A further test addresses Cannabinoid receptor 2 (Homo sapiens, UniProt P34972). The experiment in a line: Displacement of [3H]CP-55940 from human CB2 receptor expressed in CHO-K1 cells. In kind it is cell-based.
The species entered for another test is Homo sapiens. The experiment in a line: Selectivity ratio of Ki for human CB1 receptor to Ki for human CB2 receptor.
A short description of test [1]: Cytotoxicity against human LN229 cells assessed as cell death after 18 hrs. In kind it is functional, cell-based. As to conditions: LN-229, 18 h. An outline of the steps: (§1)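 Glioma lines (U-87MG, T98G, LN-229, DBTRG-O5MG, primary MT310) plated at 70% confluency in 100 µl supplemented medium, left overnight at 37 °C to adhere. Cells were then exposed to escalating drug amounts for 18 h. Viability was measured by CCK-8 absorbance at 450 nm relative to untreated controls. Values are the mean of three data points per determination, three independent determinations.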

The nature of test [2]: Cytotoxicity against human DBTRG-O5MG cells assessed as cell death after 18 hrs. The class given is functional, cell-based. The essentials: as §1
Test [3] can be described thus: Cytotoxicity against human MT310 cells assessed as cell death after 18 hrs. The class given is functional, cell-based. An outline of the steps: as §1
Another test concerns T98G. The experiment in a line: Cytotoxicity against human T98G cells assessed as cell death after 18 hrs. The class given is functional, cell-based. The essentials: as §1
Test [4] is described as follows: Cytotoxicity against human U87 cells by side flank model relative to control. In kind it is functional, U-87MG ATCC. The note with it: U-87 MG.
The nature of test [5]: Cytotoxicity against human U87MG cells assessed as cell death after 18 hrs. In kind it is functional, U-87MG ATCC. The essentials:
as §1

Chain of Cannabinoid receptor 2 (P34972 whole entry): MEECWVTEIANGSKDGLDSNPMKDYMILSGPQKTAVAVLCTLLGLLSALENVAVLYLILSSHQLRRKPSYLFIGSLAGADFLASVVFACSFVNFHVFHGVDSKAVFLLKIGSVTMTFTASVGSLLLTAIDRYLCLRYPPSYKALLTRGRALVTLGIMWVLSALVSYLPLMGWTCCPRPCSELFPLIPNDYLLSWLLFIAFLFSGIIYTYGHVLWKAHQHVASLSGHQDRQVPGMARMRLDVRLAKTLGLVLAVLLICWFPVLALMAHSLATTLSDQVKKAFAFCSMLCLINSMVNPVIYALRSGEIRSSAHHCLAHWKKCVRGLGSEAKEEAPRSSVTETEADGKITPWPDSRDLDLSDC
Chain of Cannabinoid receptor 1 (P21554 whole entry): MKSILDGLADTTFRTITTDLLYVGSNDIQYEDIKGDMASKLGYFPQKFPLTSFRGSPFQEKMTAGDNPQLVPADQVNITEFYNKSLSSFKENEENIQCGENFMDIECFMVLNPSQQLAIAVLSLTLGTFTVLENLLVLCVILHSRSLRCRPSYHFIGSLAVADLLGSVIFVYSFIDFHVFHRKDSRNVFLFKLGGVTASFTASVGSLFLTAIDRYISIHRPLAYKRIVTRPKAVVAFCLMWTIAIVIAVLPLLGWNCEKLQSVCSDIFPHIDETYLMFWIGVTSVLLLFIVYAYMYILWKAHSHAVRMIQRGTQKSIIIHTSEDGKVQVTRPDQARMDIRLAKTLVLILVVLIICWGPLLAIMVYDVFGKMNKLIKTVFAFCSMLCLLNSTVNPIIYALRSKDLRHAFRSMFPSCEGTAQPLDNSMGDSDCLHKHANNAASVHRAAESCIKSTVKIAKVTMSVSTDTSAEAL

In the case of `CC1=CC[C@@H]2[C@@H](C1)c1c(O)cc(C(C)(C)c3ccc(C#N)cc3)cc1OC2(C)C`, the Ki – broadly, a measure of affinity in units of concentration, obtained from inhibition or displacement – is 9.25 nM on Cannabinoid receptor 1 and 2.53 nM at Cannabinoid receptor 2. In addition, the Ratio Ki in the test listed under Homo sapiens turned out to be 3.66.
In the case of `CC1=CC[C@@H]2[C@@H](C1)c1c(O)cc(C(C)(C)c3ccc(C(N)=O)cc3)cc1OC2(C)C`, the Ratio Ki in the test listed under Homo sapiens was 1.01.
As to `CC1=CC[C@@H]2[C@@H](C1)c1c(O)cc(C(C)(C)c3cc(C)cc(C)c3)cc1OC2(C)C`, the Ki at Cannabinoid receptor 1 was found to be 11 nM; at Cannabinoid receptor 2, 7.45 nM. Also, the Ratio Ki in the test filed under Homo sapiens came to 1.48.
On to `CC1=CC[C@@H]2[C@@H](C1)c1c(O)cc(C(C)(C)c3cccc(Br)c3)cc1OC2(C)C`, for which the Ki is 1.59 nM at Cannabinoid receptor 1 and 0.54 nM at Cannabinoid receptor 2. Further, in the test filed under Homo sapiens, the Ratio Ki was determined as 2.94.
Regarding `CCc1ccc(C(C)(C)c2cc(O)c3c(c2)OC(C)(C)[C@@H]2CC=C(C)C[C@@H]32)cc1`, the EC50 (as a rule, the concentration needed to bring the measured effect to its halfway point) was 1670 nM in [1]; 3000 nM in test [2]; 4110 nM in [3]; 3230 nM with T98G; 2520 nM in [4]. For the same compound, the Ki on Cannabinoid receptor 1 was 1.85 nM; at Cannabinoid receptor 2, 0.67 nM. The Ratio Ki in the test listed under Homo sapiens came to 2.76.
As to `CC1=CC[C@@H]2[C@@H](C1)c1c(O)cc(C(C)(C)c3ccc(C)cc3)cc1OC2(C)C`, the Ki at Cannabinoid receptor 1 came out at 3.13 nM; on Cannabinoid receptor 2, 0.88 nM. The Ratio Ki in the test listed under Homo sapiens was found to be 3.56.
Regarding `CC1=CC[C@@H]2[C@@H](C1)c1c(O)cc(C(C)(C)c3cccc(C#N)c3)cc1OC2(C)C`, the Ki turned out to be 2.72 nM on Cannabinoid receptor 1 and 0.91 nM on Cannabinoid receptor 2. Besides, in the test filed under Homo sapiens, the Ratio Ki is 2.98.
On to `CC1=CC[C@@H]2[C@@H](C1)c1c(O)cc(C(C)(C)c3cccs3)cc1OC2(C)C`, for which the EC50 in test [1] was 2020 nM; in [2], 2670 nM; in test [3], 4100 nM; with T98G, 2210 nM; in test [4] it was 1830 nM. For the same compound, the Ki at Cannabinoid receptor 1 turned out to be 1.08 nM; on Cannabinoid receptor 2, 0.27 nM. Besides, the Ratio Ki in the test filed under Homo sapiens worked out at 4.
As to `CCCc1ccc(C(C)(C)c2cc(O)c3c(c2)OC(C)(C)[C@@H]2CC=C(C)C[C@@H]32)cc1`, the EC50 worked out at 2440 nM in test [1]; 3580 nM in test [2]; 6460 nM in test [3]; 3630 nM in the test with T98G; 3170 nM in test [4]. The Ki is 1.77 nM on Cannabinoid receptor 1 and 7.83 nM on Cannabinoid receptor 2. Moreover, the Ratio Ki in the test listed under Homo sapiens worked out at 0.23.
With `CC1=CC[C@@H]2[C@@H](C1)c1c(O)cc(C(C)(C)c3ccccc3C)cc1OC2(C)C`, the Ki on Cannabinoid receptor 1 worked out at 34.4 nM; at Cannabinoid receptor 2 it was 10.7 nM. In addition, in the test listed under Homo sapiens, the Ratio Ki was 3.23.
Consider `CC1=CC[C@@H]2[C@@H](C1)c1c(O)cc(C(C)(C)c3ccccc3)cc1OC2(C)C`, for which the EC50 in [1] was 2630 nM; in test [2], 2270 nM; in test [3], 4290 nM; in the test with T98G, 4680 nM; in test [4], 3080 nM. Further, the Activity in [5] was determined as 75%. For the same compound, the Ratio Ki in the test listed under Homo sapiens was determined as 13.5.
`CC1=CC[C@@H]2[C@@H](C1)c1c(O)cc(C(C)(C)c3ccc(F)cc3)cc1OC2(C)C`: the EC50 turned out to be 2020 nM in [1]; 3080 nM in test [2]; 8780 nM in [3]; 3300 nM in the test with T98G; 2550 nM in test [4]. Moreover, the Ki on Cannabinoid receptor 1 is 76.1 nM; on Cannabinoid receptor 2 it was 12.4 nM. For the same compound, the Ratio Ki in the test listed under Homo sapiens was determined as 6.14.
As for `CC1=CC[C@@H]2[C@@H](C1)c1c(O)cc(C(C)(C)c3cccc(Cl)c3)cc1OC2(C)C`, the figures for the Ki on Cannabinoid receptor 1 and on Cannabinoid receptor 2 were 2.8 nM and 3.54 nM, respectively. The Ratio Ki in the test listed under Homo sapiens is 0.79.
For `CC1=CC[C@@H]2[C@@H](C1)c1c(O)cc(C(C)(C)c3cccc(F)c3)cc1OC2(C)C` the same measures were 5.26 nM, 0.9 nM and 5.84.
With `CC1=CC[C@@H]2[C@@H](C1)c1c(O)cc(C(C)(C)c3cccc(C)c3)cc1OC2(C)C`, the values for the Ki at Cannabinoid receptor 1 and at Cannabinoid receptor 2 were 2.53 nM and 1.13 nM, respectively. The Ratio Ki in the test listed under Homo sapiens stood at 2.24.
Take `CC1=CC[C@@H]2[C@@H](C1)c1c(O)cc(C(C)(C)c3ccc(Cl)cc3)cc1OC2(C)C`: the half-maximal effective concentration (EC50) in test [1] is 2870 nM; in [2] it was 4610 nM; in test [3], 7310 nM; in the test with T98G, 3400 nM; in test [4], 3270 nM. For the same compound, the Ki on Cannabinoid receptor 1 was 18.8 nM; at Cannabinoid receptor 2, 1.68 nM. Also, in the test listed under Homo sapiens, the Ratio Ki was 11.2.
As for `CC1=CC[C@@H]2[C@@H](C1)c1c(O)cc(C(C)(C)c3ccc(Br)cc3)cc1OC2(C)C`, the Ki at Cannabinoid receptor 1 turned out to be 5.03 nM; on Cannabinoid receptor 2, 1.54 nM. For the same compound, in the test filed under Homo sapiens, the Ratio Ki is 3.26.

The values above are taken from ChEMBL document CHEMBL1157458, “Exploring the substituent effects on a novel series of C1'-dimethyl-aryl Delta8-tetrahydrocannabinol analogs” (Bioorg Med Chem, 2008).
